Experimental data as given in ChEMBL document CHEMBL4732051, “The discovery of potent small molecule activators of human STING” (Eur J Med Chem, 2021).

molecular target: T1, Stimulator of interferon genes protein (Homo sapiens, UniProt Q86WV6); assay: Activation of wild-type human STING expressed in HEK293T cells assessed as IRF3 reporter activation at 1 uM measured after 20 hrs by luciferase reporter gene assay; format: cell-based; conditions: not given
Procedure, shortened: (§1)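 HEK293T-hSTING cells carrying a secreted luciferase reporter under an IRF-inducible promoter, made by blasticidin selection and clonal selection; parental HEK293T-luciferase cells as control. 5 x 10^5 cells per well treated at a single concentration. Supernatant luciferase read after 20 h by Quanti-Luc, as % activation relative to a positive-control agonist.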

T1 sequence (Q86WV6 whole entry): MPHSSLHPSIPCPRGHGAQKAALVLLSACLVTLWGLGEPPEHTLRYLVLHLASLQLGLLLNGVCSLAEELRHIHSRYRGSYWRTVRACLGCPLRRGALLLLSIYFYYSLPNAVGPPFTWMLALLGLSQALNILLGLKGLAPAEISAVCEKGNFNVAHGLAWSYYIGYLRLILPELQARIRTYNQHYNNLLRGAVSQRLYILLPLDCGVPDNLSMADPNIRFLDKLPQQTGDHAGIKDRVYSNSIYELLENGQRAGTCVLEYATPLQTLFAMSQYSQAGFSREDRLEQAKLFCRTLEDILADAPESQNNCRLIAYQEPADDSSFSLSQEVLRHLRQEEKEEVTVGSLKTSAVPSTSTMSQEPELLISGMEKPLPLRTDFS

Going from `CC1Oc2ncc(C(=O)NCc3c(F)cc(F)cc3F)cc2N(Cc2cc(F)cc(F)c2)C1=O` (racemic) to `O=C(NCc1c(F)cc(F)cc1F)c1cnc2c(c1)N(Cc1cc(F)cc(F)c1)C(=O)CO2`, the Activity falls from 6% to 3%.

Compared with `COC1(C)C(=O)N(Cc2c(F)cccc2Cl)c2cc(C(=O)NCc3c(F)cc(F)cc3F)ccc21` (racemic), `O=C(NCc1c(F)cc(F)cc1F)c1ccc2c(n1)N(Cc1cc(F)cc(F)c1)C(=O)CC2` is lower in Activity: 20% for the first, 5% for the second.

same assay, conditions: filed as activator

Compared with `CC1(C)C(=O)N(Cc2ccccc2F)c2cc(C(=O)NCc3c(F)cc(F)cc3F)ccc21`, `CC1(C#N)C(=O)N(Cc2c(F)cccc2Cl)c2cc(C(=O)NCc3c(F)cc(F)cc3F)ccc21` (racemic) is lower in Activity: 116% for the first, 102% for the second.

Going from `CC1Oc2ccc(C(=O)NCc3c(F)cc(F)cc3F)cc2N(Cc2cc(F)cc(F)c2)C1=O` (racemic) to `CC1(C)CC(=O)N(Cc2cc(F)cc(F)c2)c2cc(C(=O)NCc3c(F)cc(F)cc3F)ccc21`, the Activity rises from 95% to 102%.

Going from `CC1Cc2ccc(C(=O)NCc3c(F)cc(F)cc3F)cc2N(Cc2cc(F)cc(F)c2)S1(=O)=O` (racemic) to `CC1Cc2ccc(C(=O)NCc3c(F)cc(F)cc3F)cc2N(Cc2c(F)cccc2Cl)C1=O` (racemic), the Activity rises from 40% to 92%.

For `O=C(NCc1c(F)cc(F)cc1F)c1ccc2c(c1)N(Cc1c(F)cccc1Cl)C(=O)CC2`, the Activity was 107%.

molecular target: T1, Stimulator of interferon genes protein; assay: Activation of wild-type human STING expressed in HEK293T cells assessed as IRF3 reporter activation at 10 uM measured after 20 hrs by luciferase reporter gene assay; format: cell-based; conditions: not given; procedure, shortened: as §1

Going from `O=C(NCc1ccco1)c1ccc2c(c1)N(Cc1c(F)cccc1Cl)C(=O)C21CC1` to `O=C(NCc1ccco1)c1ccc2c(c1)N(Cc1c(F)cccc1Cl)C(=O)CO2`, the Activity rises from 6% to 30%.

Compared with `O=C(NCc1c(F)cc(F)cc1F)c1ccc2c(c1)N(C(=O)c1c(F)cccc1Cl)CCO2`, `O=C(NCc1ccco1)c1ccc2c(c1)N(Cc1ccccc1)C(=O)CCO2` is lower in Activity: 26% for the first, -1% for the second.

First: O=C(NCc1ccco1)c1ccc2[nH]c(=O)n(Cc3ccccc3)c(=O)c2c1
Second: O=C(NCc1ccco1)c1ccc2[nH]c(=O)n(Cc3ccccc3Cl)c2c1
The Activity of the first is higher: 0% for the first, -1% for the second.

Compared with `CN1C(=O)C(C)(Cc2ccccc2)c2cc(C(=O)NCc3ccco3)ccc21` (stereo unspecified), `O=C(NCc1ccco1)c1ccc2c(c1)N(Cc1ccccc1)C(=O)CS2` is higher in Activity: -1% for the first, 27% for the second.

`O=C(NCc1ccco1)c1ccc2ccn(Cc3ccccc3)c2c1` gave an Activity of -1%.

same assay, conditions: filed as activator

Compared with `CC1(C)C(=O)N(Cc2ccccc2F)c2cc(C(=O)NCc3ccco3)ccc21`, `O=C(NCc1ccco1)c1ccc2c(c1)N(Cc1c(F)cccc1Cl)C(=O)CC2` is higher in Activity: 73% for the first, 105% for the second.

In the case of `O=C(NCc1c(F)cc(F)cc1F)c1cnc2c(c1)N(Cc1cc(F)cc(F)c1)C(=O)CC2`, the Activity is reported as 58%.

molecular target: T1, Stimulator of interferon genes protein; assay: Activation of wild-type human STING expressed in HEK293T cells assessed as IRF3 reporter activation at 20 uM measured after 20 hrs by luciferase reporter gene assay; format: cell-based; conditions: filed as activator; procedure, shortened: as §1

In the case of `CC1(O)C(=O)N(Cc2c(F)cccc2Cl)c2cc(C(=O)NCc3c(F)cc(F)cc3F)ccc21` (racemic), the Activity is reported as 67%.

molecular target: T1, Stimulator of interferon genes protein; assay: Activation of wild-type human STING expressed in HEK293T cells assessed as IRF3 reporter activation at 50 uM measured after 20 hrs by luciferase reporter gene assay; format: cell-based; conditions: not given; procedure, shortened: as §1

`O=C(NCc1ccco1)c1ccc2c(c1)N(Cc1ccccc1F)C(=O)C2=O` showed an Activity of 0%.

molecular target: T1, Stimulator of interferon genes protein; assay: Activation of wild-type human STING expressed in HEK293T cells assessed as IRF3 reporter activation at 100 uM measured after 20 hrs by luciferase reporter gene assay; format: cell-based; conditions: not given; procedure, shortened: as §1

Work on `O=C(NCc1ccco1)c1ccc2c(c1)N(Cc1c(F)cccc1Cl)C(=O)C[S+]2[O-]` (stereo unspecified) yielded an Activity of 7%.
